Assays:
[1] = test system: formalin-induced hindpaw licking; assay: Formalin test; assay type: in vivo; settings: rats, Serodolin 10 mg/kg s.c., morphine 4 mg/kg s.c.
[2] = molecular target: T1, 5-HT7R (Homo sapiens, UniProt P34969); assay type: cell-based; settings: 10 µM ligand, 2 to 60 min, Western blot
Summary of the method: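 HEK-293 cells stably expressing h5-HT7R were exposed to 10 µM ligand for 2 to 60 min, or to rising concentrations for 7 min. Lysates were run on 10% SDS-PAGE, transferred to PVDF and blocked in 5% milk in TBS-T (pH 7.4), then probed for phospho-ERK1/2. Bands were quantified by densitometry; three independent experiments, mean ± SEM.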

[3] = molecular target: T1, 5-HT7R; assay: cAMP accumulation; assay type: cell-based; settings: ligand alone
[4] = molecular target: T1, 5-HT7R; assay type: cell-based
Summary of the method: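 HEK-293 cells stably expressing h5-HT7R, grown in DMEM with 10% dialyzed FCS and penicillin/streptomycin. Cells were preincubated with a 5-HT7R antagonist (10 µM, 10 min) or the PKA inhibitor H89 before 10 µM ligand. Lysates were read by AlphaScreen SureFire p-ERK1/2 and p-c-SRC kits, or by Western blot with densitometry. Three independent experiments; mean ± SEM.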

[5] = Pharmacokinetic study in plasma and brain; assay type: in vivo; settings: 5 mg/kg s.c., C57BL/6 mice
[6] = test system: thermal nociception; assay: Tail immersion test; assay type: in vivo; settings: 5 mg/kg s.c.
Summary of the method: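 Male mice (8–14 wk; C57BL/6 or 5-HT7R−/− on C57BL/6 background) received test compound 5 mg/kg by tail s.c. injection. Vehicle was 20% DMSO and 5% Tween 80 in PBS. Some groups were also given 5-HT7R antagonist 5 mg/kg i.p. Tail immersion latency in 50 ± 2 °C water was measured 10 min (T0) and 40 min (T30) post-injection.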

[7] = pretreatment, Serodolin 10 µM 7 min, AlphaScreen

T1 sequence (P34969 1-432): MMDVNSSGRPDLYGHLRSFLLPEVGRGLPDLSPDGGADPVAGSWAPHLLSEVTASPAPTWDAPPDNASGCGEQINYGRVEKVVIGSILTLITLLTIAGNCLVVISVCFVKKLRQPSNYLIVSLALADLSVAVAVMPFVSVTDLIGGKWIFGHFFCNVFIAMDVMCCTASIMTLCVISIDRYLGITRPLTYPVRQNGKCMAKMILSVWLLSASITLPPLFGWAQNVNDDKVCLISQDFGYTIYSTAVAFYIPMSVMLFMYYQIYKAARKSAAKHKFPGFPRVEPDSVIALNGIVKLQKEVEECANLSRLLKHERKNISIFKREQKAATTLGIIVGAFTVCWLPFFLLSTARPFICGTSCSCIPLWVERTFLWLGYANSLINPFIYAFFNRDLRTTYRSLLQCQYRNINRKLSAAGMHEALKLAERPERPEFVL

## CN1CC[C@]23c4c5ccc(O)c4O[C@H]2[C@@H](O)C=C[C@H]3[C@H]1C5 [morphine]
[1]; 0 to 5 min, not significant
  inhibitory effect on licking, early phase (vs vehicle-treated group): −57%
[1]; 17 to 27 min
  inhibition of licking, late phase (vs vehicle-treated group): −64%

## O=C1Nc2cccc3c2C1(CCCCN1CC=C(c2ccccc2)CC1)CCC3 (stereo not shown) [DR4004]
[2]
  induction of ERK phosphorylation: none of them were able to induce ERK activation

## Cc1nn(C)c(C)c1-c1cccc(CCN(C)C)c1 [E55888]
[3]
  effect on cAMP when tested alone: induced a concentration-dependent accumulation of cAMP
[2]
  induction of ERK phosphorylation: induce ERK phosphorylation
[4]; 10 µM, 7 min, Western blot
  phosphorylation of c-SRC kinase at Tyr416: could not be observed after 5-CT or E55888 stimulation
[5]
  time after which compound is eliminated / undetectable in plasma and brain: 120 min
[5]; brain
  maximum of detection in brain: 1.4 ± 0.2 µg/mL
[5]; plasma
  maximum of detection in plasma: 6.1 ± 0.5 µg/mL
[6]
  antinociceptive effect in 5-HT7R KO mice: did not exert any antinociceptive effect

## CC(C)(C)n1nc(-c2ccc(Cl)cc2)c2c(N)ncnc21 [PP2]
[4]; [7]
  block of Serodolin-induced ERK phosphorylation: 99%
  block of Serodolin-induced c-SRC phosphorylation: 100%

## Nc1ncnc2c1cnn2-c1ccccc1 [PP3]
[4]; pretreatment, AlphaScreen
  effect on Serodolin-induced ERK and c-SRC phosphorylation: inactive

Source: publication PMC9173812 (Proceedings of the National Academy of Sciences of the …, 2022)
